In PMC3204933 (Free radical biology & medicine, 2011):
“Also recorded” adds a separate entry of the source. Each block holds one molecule with its values, some of them ahead of it. Where no end group is shown, it is not given here.

Columns and labels:
[1] = tested on: Nox4 (COS-Nox4 cells); settings: DPI 5 μM; untreated COS-Nox4 4818±19, COS-22 2577±6.5
[2] = tested on: Nox4 (COS-Nox4 cells); assay: cells; settings: Homo sapiens, read-out: inhibition of Nox4-dependent activity
[3] = tested on: nitric oxide synthase (NOS); settings: ref [41], [47]; cited from earlier work
[4] = tested on: xanthine oxidase; settings: ref [41], [47]; cited from earlier work
[5] = tested on: NADH dehydrogenase (mitochondrial complex I); settings: ref [41], [47]; cited from earlier work
[6] = biological target: T1, Nox2 oxidase (COS-Nox2 cell lysate) (Homo sapiens, UniProt P14598); assay: SOD-inhibitable cytochrome c assay, COS-Nox2 cell-free system; format: biochemical; settings: for decrease of O2^•− production: L-NAME 100 μM, rotenone 50 μM, febuxostat 100 nM, n = 3
T1 sequence (P14598 1-390): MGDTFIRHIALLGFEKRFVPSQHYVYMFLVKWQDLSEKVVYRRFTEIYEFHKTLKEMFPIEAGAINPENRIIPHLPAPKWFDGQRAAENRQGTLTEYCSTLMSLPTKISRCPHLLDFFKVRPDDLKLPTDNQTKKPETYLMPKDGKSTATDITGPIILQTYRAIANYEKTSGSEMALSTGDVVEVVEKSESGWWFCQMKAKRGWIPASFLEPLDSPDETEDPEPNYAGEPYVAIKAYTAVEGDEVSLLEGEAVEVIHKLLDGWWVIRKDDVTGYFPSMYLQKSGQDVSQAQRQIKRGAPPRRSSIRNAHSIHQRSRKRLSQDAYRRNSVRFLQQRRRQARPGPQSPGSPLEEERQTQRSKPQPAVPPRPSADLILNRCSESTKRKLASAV

[7] = tested on: Nox1/NOXO1/NOXA1 (HEK-Nox1 cell-free system); assay: Cytochrome c assay, HEK-Nox1 cell-free system; format: biochemical, human; settings: 10 μM Nox2ds preincubated with NOXO1; LiDS 130 μM
Method in brief: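 […] cells were separately transfected with Nox1, NOXO1 or NOXA1. Lysates were spun at 160000 × g for 60 min at 4 °C to give Nox1 membranes and NOXO1 and NOXA1 cytosols. NOXO1 was preincubated with vehicle or 10 μM peptide for 10 min, then Nox1 membrane and NOXA1 added in turn. LiDS (130 μM) was followed by 180 μM NADPH. Output was the initial linear rate of SOD-inhibitable cytochrome c reduction, nmol/min/10^7 cell equivalents.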

[8] = tested on: Nox1 oxidase (COS-Nox1/NOXO1/NOXA1 cells); assay: L-012 chemiluminescence, intact COS-Nox1/NOXO1/NOXA1 cells; format: cell-based, human; settings: n = 3; for L-012 chemiluminescence: untreated 52977±1921
[9] = tested on: COS-22 cells; assay: L-012 chemiluminescence, intact COS-22 cells; format: cell-based; settings: n = 3, untreated 8734±158
[10] = tested on: HEK-Nox1/NOXO1/NOXA1 cells; assay: L-012 chemiluminescence, intact HEK-Nox1/NOXO1/NOXA1 cells; format: cell-based, human; settings: PMA 1 μM
[11] = tested on: HEK 298 cells; assay: L-012 chemiluminescence, non-transfected HEK 298 cells; format: cell-based; settings: PMA 1 μM; n = 4; unstimulated 755±65.3
[12] = tested on: Nox4 DH domain (GST-fused); assay: Fluorescence polarization competition with FITC-Nox4 B-loop; format: binding; settings: for competition with Nox4 B-loop for Nox4 DH domain: fluorescence polarization
[13] = tested on: SH3 domains of p47^phox; settings: ref [41], [42]; cited from earlier work
[14] = tested on: xanthine oxidase; assay: Xanthine/xanthine oxidase O2^•− generating system, EPR; format: biochemical
[15] = biological target: T2, Nox4 dehydrogenase domain (amino acids 304 – 578) recombinant protein fused to GST (human, UniProt Q9NPH5 304-578); assay: fluorescence polarisation
T2 sequence (looked up): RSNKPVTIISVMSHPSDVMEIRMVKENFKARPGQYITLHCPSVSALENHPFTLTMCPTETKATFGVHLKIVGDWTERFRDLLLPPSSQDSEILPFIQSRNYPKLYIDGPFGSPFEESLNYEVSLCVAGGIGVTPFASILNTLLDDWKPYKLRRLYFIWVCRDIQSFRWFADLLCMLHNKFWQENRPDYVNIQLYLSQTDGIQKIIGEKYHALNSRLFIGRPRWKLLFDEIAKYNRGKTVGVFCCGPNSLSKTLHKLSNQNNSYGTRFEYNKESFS

Molecule: c1ccc2c(c1)[I+]c1ccccc1-2 [DPI, diphenyleneiodonium chloride]
H2O2-generating activity, Amplex Red fluorescence [1]: 2977±227 RFU | inhibition at 5 µM [2]: 82% | inhibition [3]: inhibits a multitude of flavin-containing enzymes including nitric oxide synthase (NOS) | inhibition [4]: inhibits a multitude of flavin-containing enzymes including nitric oxide synthase (NOS), xanthine oxidase | inhibition [5]: inhibits a multitude of flavin-containing enzymes including nitric oxide synthase (NOS), xanthine oxidase, and NADH dehydrogenase (mitochondrial complex I)

Molecule: COC(=O)[C@@H](N)CCCNC(N)=N[N+](=O)[O-] [L-NAME, Nω-Nitro-L-arginine methyl ester]
decrease of O2^•− production [6]: did not decrease O2^•− production significantly

Molecule: CCCCCCCCCCCCOS(=O)(=O)[O-].[Li+] [LiDS, lithium dodecyl sulfate]
O2^•− production ([6]; LiDS 130 μM, NADPH 180 μM, vehicle 0.40±0.1, p < 0.05): 1.33±0.1 nmol O2^•−/min/10^7 COS-Nox2 lysate-cell equivalents | effect on O2^•− production in HEK-Nox1 cell-free system [7]: significantly increased O2^•− production

Molecule: CCCCCCCCCCCCCC(=O)O[C@@H]1[C@@H](C)[C@@]2(O)[C@@H](C=C(CO)C[C@]3(O)C(=O)C(C)=C[C@@H]23)[C@@H]2C(C)(C)[C@]12OC(C)=O [PMA, phorbol myristate acetate]
L-012 chemiluminescence ([8]; PMA 1 μM): 56537±2741 RLUs | effect on chemiluminescent signal / O2^•− ([8]; SOD 150 U/ml, PMA 1 μM): did not stimulate O2^•− | L-012 chemiluminescence ([9]; PMA 1 μM): 5903±541 RLUs | stimulation of O2^•− ([10]; n = 4, p < 0.05): significantly stimulated O2^•− | L-012 chemiluminescence ([10]; n = 4, unstimulated 8560±337, p < 0.05): 12946±199 RLUs | L-012 chemiluminescence [11]: 912±40.5 RLUs

Molecule: Cc1nc(-c2ccc(OCC(C)C)c(C#N)c2)sc1C(=O)O [febuxostat, Febuxostat]
decrease of O2^•− production [6]: did not decrease O2^•− production significantly

Molecule: C=C(C)[C@H]1Cc2c(ccc3c2O[C@@H]2COc4cc(OC)c(OC)cc4[C@@H]2C3=O)O1 [rotenone]
decrease of O2^•− production [6]: did not decrease O2^•− production significantly

Molecule: Nox4 B-loop: unlabeled Nox4 B-loop peptide (amino acids 77 – 106) (RTLLAYLRGSQKVPSRRTRRLLDKSRTFHI)
competition with Nox4 B-loop for Nox4 DH domain [12]: effectively competed off the FITC-Nox4 B-loop in the low micromolar range; also recorded: quite effectively, in the low micromolar range

Molecule: PR-39
SH3 binding and association of p47^phox with Nox2 [13]: binds to the SH3 domains of p47^phox, was shown to prevent association of p47^phox with Nox2

inhibition of O2^•− production ([6]; 0.1–10 μM, 5 min preincubation, LiDS 130 μM, NADPH 180 μM, 7–16 experiments): did not inhibit Nox2-oxidase | CM^• radical intensity ([14]; 10 μM peptide + X/XO, 10 min, XO/X control 100±2.4, mean ± SEM of 6 experiments): 92.4±1.8% | effect on XO-generated O2^•− ([14]; 10 μM, 10 min preincubation): did not alter XO-generated O2^•−
Molecule: [NH3]-C-L-R-V-T-R-Q-S-R-[CONH2] [scrmb Nox2ds]
competition with Nox4 B-loop ([12]; at concentrations below 0.1 mM): not effective | competition with Nox4 B-loop for Nox4 DH domain [12]: equal and poor competition with the Nox4 B-loop for binding to the Nox4 DH domain (millimolar concentrations)

radical intensity ([14]; XO + X in presence of 100 U/ml SOD, 6 experiments): 15.7±0.3%
Molecule: superoxide dismutase [SOD]
effect on chemiluminescent signal / O2^•− ([8]; SOD 150 U/ml, PMA 1 μM): abolished the chemiluminescent signal | L-012 chemiluminescence ([8]; SOD 150 U/ml): 177±9 RLUs | L-012 chemiluminescence ([9]; SOD 150 U/ml): 108±16 RLUs

LogEC50 [15]: 3 nM
Molecule: RTLLAYLRGSQKVPSRRTRRLLDKSRTFHI (peptide, UniProt Q9NPH5-1 77-106, looked up) [unlabeled Nox4 B-loop peptide (amino acids 77 – 106)]

LogEC50 [15]: 5.5 nM
Molecule: CSTRVRRQL-NH2 [Nox2ds]
